ABHD4 inh: ABHD4 inhibitors, primary screen, biochemical, fluorescence polarization, mouse. (Lyso)-N-acylphosphatidylethanolamine lipase (Mus musculus), Q8VD66. purified mABHD4, FP-Rh probe fluorescence polarization. inhibition, % at 8.92 µM. 370,000 tested, 0.54% active. AID 720543, 2013;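 active = inhibition exceeding the mean over every tested compound plus 3 SD, cut at about 30% in these data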
Target sequence (Q8VD66 whole entry, looked up): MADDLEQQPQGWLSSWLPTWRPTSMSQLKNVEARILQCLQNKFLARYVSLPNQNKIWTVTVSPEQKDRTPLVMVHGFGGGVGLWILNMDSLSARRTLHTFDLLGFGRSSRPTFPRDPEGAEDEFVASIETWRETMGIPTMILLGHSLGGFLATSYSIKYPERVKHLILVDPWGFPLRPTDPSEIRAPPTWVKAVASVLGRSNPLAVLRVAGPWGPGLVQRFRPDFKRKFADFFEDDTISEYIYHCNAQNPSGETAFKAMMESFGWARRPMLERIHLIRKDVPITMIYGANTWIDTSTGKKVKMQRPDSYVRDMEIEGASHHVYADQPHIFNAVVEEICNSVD
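Assay system: wild-type mouse ABHD4 protein; compound: single nominal dose of 8.92 µM, 0.89% DMSO final; schedule: 45 min + 60 min at 25 °C; measured by: FP readout, ex 525 nm / em 598 nm; evaluation: % inhibition of FP-Rh probe binding versus controls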
HTRA1 inhibitor: HTRA1 serine protease inhibitors, primary screen, biochemical, fluorescence polarization, HTS | recombinant HTRA1, FP-rhodamine activity-based probe | AID 504803, 2011 | inhibition, % at 5.96 µM | 340,000 tested, 0.5% active; in the data active = inhibition above about 36%
rCAG RNA binder: binders of r(CAG) RNA repeats, primary screen, biochemical, fluorescence; r(CAG) RNA repeat, TO-PRO-1 dye displacement fluorescence; inhibition, % at 3 µM; 370,000 tested, 1.3% active;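 active = inhibition above the plate cutoff, the mean of all test compounds on that plate plus 3 SD, cut at about 35% in these data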;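 note: higher means more dye released from RNA so lower well fluorescence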
DAGLB inhibitor: DAGLB lipase inhibitors, primary screen, biochemical, fluorescence, HTS; Diacylglycerol lipase-beta (Homo sapiens), Q8NCG7; HEK293T DAGLB membrane lysate, EnzChek fluorogenic substrate; inhibition, % at 5.17 µM; 340,000 tested, 0.059% active; in the data active = inhibition above about 34%
LEDGF integ inh: blockers of LEDGF/p75-dependent integrase strand transfer – biochemical, TR-FRET, high throughput, primary screen | HIV-1 integrase (with human LEDGF/p75) | TR-FRET IN-LEDGF/p75 DNA integration, Eu/Cy5 | inhibition, % at 3.7 µM | 370,000 tested, 0.64% active | AID 743269, 2014;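 active = inhibition above the screen-wide mean plus 3 SD, cut at about 13% in these data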;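 note: signal is the Cy5 over europium emission ratio at 671 and 618 nm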
PRMT1 FP inh: PRMT1 methyltransferase inhibitors, primary screen, biochemical, fluorescence polarization; recombinant PRMT1, activity-based probe fluorescence polarization; 370,000 tested, 1.3% active; AID 652257, 2013; inhibition, % at 2.79 µM; Protein arginine N-methyltransferase 1 (Homo sapiens), Q99873;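 active = inhibition above about 21% made by adding two undisclosed values, limit read from the data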
Target sequence (Q99873 whole entry, looked up): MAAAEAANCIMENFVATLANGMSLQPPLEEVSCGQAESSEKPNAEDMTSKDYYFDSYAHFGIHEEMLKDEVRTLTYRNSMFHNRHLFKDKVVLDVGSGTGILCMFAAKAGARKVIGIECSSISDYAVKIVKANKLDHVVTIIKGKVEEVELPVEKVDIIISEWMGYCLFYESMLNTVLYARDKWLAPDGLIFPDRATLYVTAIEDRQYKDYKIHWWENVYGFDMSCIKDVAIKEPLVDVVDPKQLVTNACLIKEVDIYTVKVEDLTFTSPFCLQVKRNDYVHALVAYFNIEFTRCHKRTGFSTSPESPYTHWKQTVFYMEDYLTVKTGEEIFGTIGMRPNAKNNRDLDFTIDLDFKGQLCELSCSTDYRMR
rCAG binder conf: small molecules binding CAG repeat RNA – biochemical, fluorescence, confirmation; shares compounds with rCAG RNA binder; 4,300 tested, 70% active; r(CAG) RNA repeat, TO-PRO-1 dye displacement fluorescence; inhibition, % at 3 µM;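 active = inhibition above a per-plate cutoff, the mean inhibition of sample wells plus 3 SD, cut at about 35% in these data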;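 note: loss of TO-PRO-1 fluorescence as compound displaces dye from 1x1 AA loop RNA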
DNA CAG counter: displacement of TO-PRO-1 from CAG DNA duplex, counter-screen for rCAG RNA repeat binder project, biochemical, fluorescence, TO-PRO-1 dye, d(CAG) DNA oligo; inhibition, % at 3 µM; 4,300 tested, 94% active; shares compounds with rCAG RNA binder; d(CAG) DNA oligo TO-PRO-1 dye displacement;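 active = inhibition above its plate's cutoff, the mean test-well inhibition plus 3 SD, cut at about 4.8% in these data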;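 note: hits displace the dye from DNA and so lower well fluorescence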
Each line names hits and unclear results; the compound was inactive in the other large screens (follow-up assays come after a bar, where shown). Only some compounds are listed: those with a hit (about 3.2% of all), similar ones and a draw of the others.

CCCNC(=O)c1ccccc1NS(=O)(=O)c1ccc(OC)c(OC)c1	none
COc1ccc(Cc2nnc(NS(=O)(=O)c3ccc(Cl)cc3)s2)cc1OC	rCAG RNA binder 49 | rCAG binder conf 53 | DNA CAG counter 16
CCOC(=O)c1ccccc1NC(=O)/C=C/c1cc(OC)c(OC)c(OC)c1	none
O=C(NNC(=S)Nc1ccc(Br)cc1)c1ccc(N2CCOCC2)c([N+](=O)[O-])c1	rCAG RNA binder 72.6 | rCAG binder conf 66.8 | DNA CAG counter 28.1
O=C(N[C@@H](Cc1cccnc1)C(=O)N1CCC[C@H]1C(=O)NCCc1ccccc1Cl)c1ccc(Cl)cc1Cl	none (no result: HTRA1 inhibitor, DAGLB inhibitor)
CCOC(=O)c1ccc(N2CN=C3SCC(=O)N3C2)cc1	none
CC(=O)N(c1ccc2oc(=O)sc2c1)S(=O)(=O)c1cccc2cccnc12	rCAG RNA binder 37, PRMT1 FP inh 91 | rCAG binder conf inactive | DNA CAG counter 5.3
CC(=O)N(Cc1ccccc1)Cc1nc2sc(C)c(C)c2c(=O)[nH]1	none
CC(C)Sc1nsc2nc(=O)c(/C=C3\C=Nc4ccccc43)c(N)n12	rCAG RNA binder 44 | rCAG binder conf 79 | DNA CAG counter 44
O=C(Nc1ccc(F)cc1)Nc1nnc(COc2ccccc2F)s1	rCAG RNA binder 62.5 | rCAG binder conf 38.3 | DNA CAG counter 26.5
Cc1ccc(-n2nc3ccc(NC(=O)/C=C/c4ccco4)cc3n2)cc1	rCAG RNA binder 38 | rCAG binder conf inactive | DNA CAG counter 11
C[C@@H]1CN([C@@H](C)CO)C(=O)CCCn2nncc2CO[C@@H]1CN(C)S(=O)(=O)c1ccccc1C#N	none
O=C(CSc1nnc(SCc2cccc3ccccc23)s1)Nc1ccc(S(=O)(=O)Nc2nccs2)cc1	rCAG RNA binder 80 (no result: HTRA1 inhibitor, DAGLB inhibitor) | rCAG binder conf 77 | DNA CAG counter 43
CCCCn1c(Nc2ccccc2)nc2ccccc21	none
COc1ccc(S(=O)(=O)NC(=O)C2(C)CCN2C(=O)C2(c3ccc(Cl)cc3)CCC2)cc1 (stereo unspecified)	rCAG RNA binder 46 (no result: HTRA1 inhibitor, DAGLB inhibitor) | rCAG binder conf 35 | DNA CAG counter 6.4
CCCC1=C(C(=O)OCC)C(/C=C/c2ccccc2)n2ncnc2N1 (stereo unspecified)	none (no result: ABHD4 inh, rCAG RNA binder, LEDGF integ inh, PRMT1 FP inh)
Cc1noc(NS(=O)(=O)c2ccc(NC(=O)C(CC(C)C)N3C(=O)c4ccccc4C3=O)cc2)c1C (stereo unspecified)	rCAG RNA binder 62.5 | rCAG binder conf 45.2 | DNA CAG counter 15.2
Cc1cc(C)c2nc(N3C(=O)C(O)=C(C(=O)c4ccco4)C3c3ccc(O)cc3)sc2c1 (stereo unspecified)	rCAG RNA binder 84.5 | rCAG binder conf 80.8 | DNA CAG counter 43.3
S=c1[nH]nc(-c2ccco2)n1/N=C/c1ccc(Cl)cc1Cl	rCAG RNA binder 35, PRMT1 FP inh 22 | rCAG binder conf 64 | DNA CAG counter 19
O=Cc1ccc(O)c(O)c1	none
Cc1cc(S(=O)(=O)Nc2nc(CN3CCOCC3)nc3sc4c(c23)CCC4)ccc1F	rCAG RNA binder 53.7 | rCAG binder conf 49.3 | DNA CAG counter 13.8
O=C(Nc1cc(S(=O)(=O)N2CCOCC2)ccc1N1CCCC1)C1CC1	none
Cc1ccc(/C=C/C(=O)OCC(=O)c2ccc3c(c2)NC(=O)CO3)o1	none
COc1cccc(CN2CCNC(=O)C2CC(=O)NCc2cn3ccccc3n2)c1OC (stereo unspecified)	none
CCCCCC(=O)N/N=C/c1ccc([N+](=O)[O-])o1	none
COc1ccc(-c2cc(=O)oc3cc(OC(C)C(=O)NC(Cc4c[nH]c5ccc(O)cc45)C(=O)O)ccc23)cc1 (stereo unspecified)	rCAG RNA binder 44 | rCAG binder conf 43 | DNA CAG counter 13
O=C(Nc1sc2c(c1C(=O)O)CCC2)c1cccc(Cl)c1	rCAG RNA binder 74.2 | rCAG binder conf 53.2 | DNA CAG counter 15.5
Cn1nnnc1SCC(=O)NCCc1ccc(Cl)cc1	none
CC1(C(=O)NS(=O)(=O)c2ccc(C#N)cc2)CCN1C(=O)C1(c2ccc(Cl)cc2)CCC1 (stereo unspecified)	none (no result: HTRA1 inhibitor, DAGLB inhibitor)
NS(=O)(=O)c1ccc(-c2ccc(C=C3C(=O)c4ccccc4C3=O)o2)cc1	none
Cc1ccc(S(=O)(=O)N2[C@@H](c3ccc(Br)cc3)C(C(=O)O)=CC[C@H]2c2ccc(Cl)cc2)cc1	rCAG RNA binder 83 | rCAG binder conf 82 | DNA CAG counter 53
O=C(NC1CCN(Cc2ccccc2)CC1)c1cccc(S(=O)(=O)Nc2cc(C(F)(F)F)ccc2Cl)c1	rCAG RNA binder 64 | rCAG binder conf 55 | DNA CAG counter 17
O=C(COC(=O)c1cc(S(=O)(=O)Nc2ccccc2Cl)ccc1O)Nc1nc2ccccc2s1	rCAG RNA binder 42.8 | rCAG binder conf 68.7 | DNA CAG counter 31.2
O=C(NNc1nc2cc3c(cc2s1)OCO3)c1ccccc1	none
CC(C)Cn1nc(NS(=O)(=O)c2cccc3nonc23)c2cc3ccccc3nc21	rCAG RNA binder 53.3 | rCAG binder conf 38.5 | DNA CAG counter 11.8
COc1cc(C(=O)Nc2ccc(S(=O)(=O)Nc3cnc4ccccc4n3)cc2)cc(OC)c1OC	rCAG RNA binder 40.1 | rCAG binder conf inactive | DNA CAG counter 6.8
CCc1nnc(NS(=O)(=O)c2ccc(NC(=O)c3ccc(S(=O)(=O)N(CC)CC)cc3)cc2)s1	rCAG RNA binder 76 | rCAG binder conf 67 | DNA CAG counter 29
CCCCOc1ccc(NC(=O)Nc2nnc(C)s2)cc1	rCAG RNA binder 36.6 | rCAG binder conf inactive | DNA CAG counter 8.2
Cc1ccc(NC(=O)C2CC3CCC2C3)c(Br)c1 (stereo unspecified)	none
CC(=O)NCc1ccc(-c2csc(-c3cccs3)n2)cc1	none
CCCCNC(=O)C[C@@H]1C(=O)N2CCCC3=C2[C@@]1(C(=O)OCC)CCC3	none (no result: HTRA1 inhibitor, DAGLB inhibitor)
O=C(CCCN1C(=O)C(=Cc2ccc3c(c2)OCO3)SC1=S)Nc1ccc(C(=O)O)c(O)c1	rCAG RNA binder 76.6 (no result: HTRA1 inhibitor, DAGLB inhibitor) | rCAG binder conf 78.0 | DNA CAG counter 45.1
CCSc1nsc(NC(=O)Nc2cccc(OC)c2)n1	rCAG RNA binder 57.6 | rCAG binder conf inactive | DNA CAG counter 16.3
Cc1c(S(=O)(=O)Nc2cccc(Cl)c2)c(=O)n(C)c(=O)n1C	none
